Shown are actives, neighbours in structure and some others; about 2.7% of the full set was active somewhere.
pPAFAH inh = pPAFAH (human) enzyme inhibition | recombinant pPAFAH, FP-rhodamine probe fluorescence polarization | inhibition, % at 3.39 µM | 330,000 tested, 1.5% active | AID 463082;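 active means inhibition above the mean inhibition across the screen plus 3 SD, cut at about 25% in these data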;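 further: inhibitors block binding of the rhodamine activity-based probe so polarization drops; 0% = enzyme with DMSO and 100% = wells lacking pPAFAH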
Target sequence (Q13093 whole entry, looked up): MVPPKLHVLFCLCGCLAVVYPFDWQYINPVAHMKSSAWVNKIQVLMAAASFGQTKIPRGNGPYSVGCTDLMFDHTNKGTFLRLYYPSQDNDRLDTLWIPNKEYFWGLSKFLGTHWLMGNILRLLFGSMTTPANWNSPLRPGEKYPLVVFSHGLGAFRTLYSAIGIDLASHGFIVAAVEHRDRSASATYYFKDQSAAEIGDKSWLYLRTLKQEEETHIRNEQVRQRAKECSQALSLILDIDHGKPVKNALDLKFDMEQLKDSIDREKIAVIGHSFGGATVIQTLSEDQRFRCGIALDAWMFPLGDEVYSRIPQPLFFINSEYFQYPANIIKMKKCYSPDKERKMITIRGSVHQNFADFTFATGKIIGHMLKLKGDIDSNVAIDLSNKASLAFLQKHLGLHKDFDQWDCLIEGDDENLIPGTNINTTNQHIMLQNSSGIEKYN
ARFGAP1 inhibitor = inhibits rat ARF GTPase activating protein 1; Arfgap1-stimulated ARF1 GTP hydrolysis, GDP FP detection; inhibition, % at 16.5 µM; Q62848; 360,000 tested, 0.26% active; AID 651572;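 active means inhibition above a per-plate limit, mean inhibition of low control wells plus 3 SD, cut at about 25% in these data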;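 further: 0% = DMSO wells with enzyme and 100% = wells lacking Arfgap1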
Target sequence (Q62848 1-136 limits assumed): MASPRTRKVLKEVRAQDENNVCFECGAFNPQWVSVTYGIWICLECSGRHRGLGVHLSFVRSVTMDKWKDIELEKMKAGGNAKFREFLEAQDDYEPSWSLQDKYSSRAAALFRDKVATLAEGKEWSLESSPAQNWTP
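Assay system: purified rat His6-Arfgap1 residues 1-136 (GAP domain); Reagent: human Δ17 ARF1 bound to GTP; Dosing: 16.5 µM single point, 1.26% DMSO; Times: GTP hydrolysis reaction 2 h at 25 °C; Signal: FP, GDP Alexa 633 tracer displaced from anti-GDP antibody, 620/688 nm; Measure: % inhibition from polarization.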
PAFAH2 FP inh = inhibitors of human PAFAH2; recombinant PAFAH2, FP-rhodamine activity probe, fluorescence polarization; inhibition, % at 3.39 µM; 340,000 tested, 0.99% active; AID 492956;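 active means inhibition above the mean over all tested compounds plus 3 SD, cut at about 30% in these data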;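 further: inhibitors block probe labeling of enzyme so polarization drops; 0% = enzyme with DMSO and 100% = wells lacking PAFAH2 protein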
PAFAH1B2 FP inh = PAFAH1B2 (human) inhibition; P68402; recombinant PAFAH1B2, FP-rhodamine activity probe, fluorescence polarization; inhibition, % at 3.39 µM; 340,000 tested, 1.2% active;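 active means inhibition above the mean of all tested compounds plus 3 SD, cut at about 24% in these data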;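 further: 0% = enzyme with DMSO and 100% = wells lacking PAFAH1B2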
PAFAH1B3 inh = PAFAH1B3 (human) inhibition; Q15102; recombinant PAFAH1B3, FP-rhodamine probe, fluorescence polarization; inhibition, % at 3.39 µM; 340,000 tested, 0.28% active; AID 492972;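 active means inhibition above the screen-wide average of all tested compounds plus 3 SD, cut at about 25% in these data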;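 further: 0% = enzyme with DMSO only and 100% = wells lacking PAFAH1B3 protein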
ASAP1 inh = blocks human ASAP1-stimulated Arf1 GTP hydrolysis | GDP FP detection | inhibition, % at 16.5 µM | 360,000 tested, 0.19% active | AID 624377; in the data active means inhibition above about 25%;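 further: 0% = vehicle with enzyme and substrate and 100% = no enzyme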
PAFAH2 confirm = PAFAH2 (human) inhibition, confirmed. recombinant PAFAH2, FP-rhodamine activity probe, fluorescence polarization. 2,300 tested, 65% active. AID 493030. inhibition, % at 3.39 µM. shares compounds with PAFAH2 FP inh;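 active means mean inhibition over three repeats above a set limit taken from the earlier primary screen, cut at about 30% in these data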;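 further: inhibitor blocks binding of rhodamine activity probe so polarization falls; 0% = enzyme with DMSO and 100% = wells lacking PAFAH2 protein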
An asterisk follows results filed as active; / = no result shown.

SMILES	pPAFAH inh	ARFGAP1 inhibitor	PAFAH2 FP inh	PAFAH1B2 FP inh	PAFAH1B3 inh	ASAP1 inh	PAFAH2 confirm
C/C(=N\N=C1\NC(=O)C(CC(=O)Nc2ccccc2F)S1)C1CCCCC1 (stereo not drawn)	4	5	6	8	10	-6	/
COC(=O)C1=C(C)N(C)C(=NCc2cc(OC)c(OC)c(OC)c2)NC1c1cccc(C(F)(F)F)c1 (stereo not drawn)	/	8	/	/	/	-14	/
O=c1oc2ccccc2c(Nc2ccc3ccccc3c2)c1[N+](=O)[O-]	18	/	34*	7	3	/	28
CN(C)c1nc2c(c(N)nn2-c2ccc(Cl)cc2)c(=O)o1	-4	2	47*	2	4	-13	41*
CC1CCCC(NC(=O)COC(=O)c2cc3ccccc3oc2=O)C1C (stereo not drawn)	-6	8	37*	12	10	0	21
Cc1ccc(OCC(=O)OCC(=O)NC2CCCC2)cc1C	12	-2	-3	-1	8	-5	/
COC(=O)c1cc2c(c3c4cc(C)ccc4n(S(=O)(=O)c4cccc(C)c4)c13)C(=O)N(Cc1ccc(N(C)C)cc1)C2	/	1	/	/	/	7	/
O=C(COC(=O)c1cccc(F)c1)Nc1ccc2c(c1)OCCO2	9	0	31*	2	3	-4	27
O=C(Nc1ccc(-c2csnn2)cc1)C1CC1	-2	-6	-8	3	7	-10	/
COc1ccc(S(=O)(=O)N2CCOCC2)cc1NC(=O)Cc1ccccc1Cl	8	17	60*	1	4	5	55*
CCOC(=O)C/C(C)=N/NC(=O)CNc1cccc(Cl)c1C	-2	-3	72*	3	-1	9	63*
O=C(COC(=O)c1ccc2c(c1)OCO2)NCc1ccc(Cl)cc1	3	-6	44*	10	4	-2	40*
C[C@@H]1CN(c2ccc(N3CCN(C(=O)OC(C)(C)C)C[C@@H]3C)cc2C#N)C[C@H](C)O1	/	4	/	/	/	-2	/
CC(NC(=O)c1cccnc1Sc1ccccc1)c1ccc(S(N)(=O)=O)cc1 (stereo not drawn)	2	-9	3	5	4	17	/
COC(=O)C1=C(C)N(Cc2ccc(C(F)(F)F)cc2)C(=NCc2ccccc2)NC1c1ccc(C(F)(F)F)cc1 (stereo not drawn)	/	5	/	/	/	3	/
N#Cc1ccccc1OCC(=O)NNC(=O)CCC1CCCC1	16	-5	41*	6	1	-3	26
COc1cc(C(=O)OCC(C)=O)ccc1OCc1c(C)noc1C	/	1	1	2	9	1	/
COc1cc2nc(-c3ccc(Br)o3)oc(=O)c2cc1OC	3	6	53*	-2	5	-2	41*
Cc1ccc([N+](=O)[O-])cc1NC(=O)c1ccoc1C	2	12	2	3	10	-4	/
Nc1nc2c(ncn2[C@@H]2O[C@H](C(=O)N[C@H](Cc3ccccc3)C(=O)NCCCc3ccccc3)[C@@H](O)[C@H]2O)c(=O)[nH]1	/	-3	/	/	/	4	/
Cc1ccc(C(=O)c2ccccc2C(=O)OCC(=O)NC(C)(C)C)cc1	1	-3	62*	0	9	3	51*
Nc1[nH]c(C(=O)c2ccc(Br)cc2)c(-c2ccc(Cl)cc2)c1C(=O)NCCc1c[nH]c2ccccc12	/	-4	/	/	/	2	/
Cc1ccc(S(=O)(=O)N2CCCCC2)cc1NC(=O)COC(=O)c1ccccc1F	12	7	52*	-5	0	2	53*
Cc1ccc(N2CCN(C(=O)CNS(=O)(=O)c3ccc(Br)s3)CC2C)cc1 (stereo not drawn)	3	6	36*	12	5	2	24
N/C(Cc1ccc(Cl)cc1Cl)=N\OC(=O)c1ccccc1	2	3	78*	5	5	3	78*
SMILES	pPAFAH inh	ARFGAP1 inhibitor	PAFAH2 FP inh	PAFAH1B2 FP inh	PAFAH1B3 inh	ASAP1 inh	PAFAH2 confirm
CCOc1ccc(C(=O)OCn2nnc3ccccc3c2=O)cc1OC	1	-1	63*	1	9	-2	52*
Cc1ccc(C(=O)NCC(=O)OCC(=O)c2ccc(Cl)s2)cc1	7	14	8	3	4	8	/
CCCCNC(=O)c1ccccc1NC(=O)c1ccc2c(c1)OCO2	-5	11	47*	4	8	1	38*
COC(=O)[C@H](Cc1ccccc1)N1CC=CS1(=O)=O	/	11	/	/	/	12	/
FC(F)(F)c1ccccc1-c1ccc2nncn2c1	/	2	/	/	/	2	/
O=C(Cc1cccc2ccccc12)NN1C(=O)/C(=C\c2cccnc2)SC1=S	3	10	-8	3	0	14	/
Cc1ccc(C(=O)OCC(=O)NCc2cccs2)cc1S(=O)(=O)N1CCOCC1	14	0	49*	-1	2	2	38*
CCC(C)NC(=O)COC(=O)c1csc2c1CCCC2 (stereo not drawn)	6	9	57*	5	-6	-10	47*
O=C(COC(=O)c1cnccn1)Nc1cc(S(=O)(=O)N2CCOCC2)ccc1Cl	-1	3	-4	6	3	6	/
Cc1cc(O)cc(=O)n1-c1cccc([N+](=O)[O-])c1	/	-3	/	/	/	-1	/
O=C(C=Cc1ccccc1Cl)c1ccccc1	/	5	-2	3	5	8	/
CCOc1ccccc1C(=O)OCC(=O)Nc1cc(S(=O)(=O)N2CCOCC2)ccc1C	0	5	32*	2	-1	-3	25
CCOc1ccc(NC(=O)/C=C/c2ccc(OC)cc2)c([N+](=O)[O-])c1	-5	2	-12	-11	-13	-12	/
Cc1nc(NC(=O)COC(=O)c2cccs2)c(Cl)cc1Cl	/	2	43*	2	2	0	29
Cc1noc(C)c1C(=O)N1CCC1(C)C(=O)NS(=O)(=O)c1cccs1 (stereo not drawn)	/	4	/	/	/	-5	/
COc1cc(/C=C/C(=O)OCC(=O)Nc2cc(S(=O)(=O)N3CCCCC3)ccc2C)ccc1O	12	-1	75*	-2	-5	7	79*
COc1ccc(/C=C/C(=O)OCC(=O)NCC2CCCO2)cc1 (stereo not drawn)	4	3	37*	4	7	-5	30*
CN(C)S(=O)(=O)c1cccc(NC(=O)COC(=O)/C=C/c2ccc([N+](=O)[O-])cc2)c1	12	4	34*	1	1	17	20
COc1cc(C(=O)OCC(=O)NC2CCCCC2)cc2c1OCCO2	8	-3	74*	0	3	-10	66*
Cc1ccc(NC(=O)CCNS(=O)(=O)c2ccccc2)c(C(=O)c2ccccc2)c1	-2	6	-1	8	11	-12	/

Source: PubChem
